RGS4 pot – RGS4 potentiators or activators, primary screen, cell-based, HEK293 M3R inducible RGS4, calcium flux. 310,000 tested, 0.92% active. B-score at 10 µM. carbachol calcium flux Fluo4; hits give low values;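 active = B-score of the integrated calcium signal more than 4 SD below the library mean, with starting fluorescence not abnormally high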;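 also: negative B-score means reduced calcium response which marks RGS4 activation or potentiation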
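Assay system: Inducible-RGS4 HEK293 cells carrying M3 receptor | Schedule: Compound preincubation 20 min at room temperature before agonist | Signal: Kinetic calcium fluorescence imaging with Fluo4-AM dye, 2 µM | Read-out basis: B score from integrated fluorescence ratio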
MrgX1 ag – agonists of human MrgX1 receptor, primary screen, HEK293 cells, Fluo-4 calcium flux; 310,000 tested, 0.44% active; Fluo-4 calcium fluorescence, agonist mode; hits give high values; AID 588627, 2011; B-score at 10 µM;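 active = calcium response B-score plate-corrected fluorescence ratio at least 3 library SD, with starting fluorescence B-score inside 5 SD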
Target sequence (Q96LB2 whole entry, looked up): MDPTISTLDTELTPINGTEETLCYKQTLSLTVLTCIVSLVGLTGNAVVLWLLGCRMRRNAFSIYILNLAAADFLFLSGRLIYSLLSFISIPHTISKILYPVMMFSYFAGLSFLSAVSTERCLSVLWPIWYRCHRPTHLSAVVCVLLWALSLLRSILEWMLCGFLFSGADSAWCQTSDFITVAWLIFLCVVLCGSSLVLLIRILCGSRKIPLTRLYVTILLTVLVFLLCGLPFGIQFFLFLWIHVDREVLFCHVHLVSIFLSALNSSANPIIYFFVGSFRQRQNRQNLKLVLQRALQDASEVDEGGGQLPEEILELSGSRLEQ
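Test system: HEK293 cells stably expressing human MrgX1 receptor; amount: 15,000 cells per well; doses: compound delivered in addition one of three; times: overnight plating before 1 h dye loading; detection: Fluo-4 NW calcium-flux fluorescence, kinetic read; read-out basis: B-scored fluorescence response ratio; controls: positive and negative controls per plate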
MrgX1 antag – antagonists of human MrgX1 receptor, primary screen, HEK293 cells, Fluo-4 calcium flux | Mas-related G-protein coupled receptor member X1 (Homo sapiens), Q96LB2 | BAM8-22 antagonism; hits give low values | B-score at 10 µM | 310,000 tested, 1.3% active | AID 588676, 2011;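 active = calcium-response B-score plate-corrected more than 3 library SD below zero, starting fluorescence within 5 deviations, no agonist response on first addition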;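 also: peak minus trough fluorescence over baseline after final BAM8-22 challenge near maximal dose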
MrgX1 PAM – positive allosteric modulators of MrgX1, primary screen, HEK293 cells, Fluo-4 calcium flux | Mas-related G-protein coupled receptor member X1 (Homo sapiens), Q96LB2 | FDSS; hits give high values | B-score at 10 µM | 310,000 tested, 0.63% active | AID 588675, 2011;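 active = plate-corrected calcium response at least 3 library SD above typical, normal starting fluorescence, not activating the receptor alone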;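 also: compound read alongside a low EC10 to EC30 dose of BAM8-22 agonist; peak minus trough fluorescence over baseline measured at the second addition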
RGS4 inh – RGS4 inhibitors, primary screen, cell-based, HEK293 M3R inducible RGS4, calcium flux | B-score at 10 µM | 310,000 tested, 0.45% active | Fluo-4 calcium flux; hits give high values; triggered by carbachol at its EC20 | Regulator of G-protein signaling 4 (Homo sapiens), P49798;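 active = B-score, a plate-corrected calcium signal, over three deviations above library mean, with baseline fluorescence within five deviations of library mean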;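 also: RGS4 expression induced by doxycycline in cells with stable M3 receptor; B-score is computed from the integrated fluorescence ratio over baseline after carbachol; higher B-score means a larger calcium signal and so more RGS4 inhibition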
Target sequence (P49798 whole entry, looked up): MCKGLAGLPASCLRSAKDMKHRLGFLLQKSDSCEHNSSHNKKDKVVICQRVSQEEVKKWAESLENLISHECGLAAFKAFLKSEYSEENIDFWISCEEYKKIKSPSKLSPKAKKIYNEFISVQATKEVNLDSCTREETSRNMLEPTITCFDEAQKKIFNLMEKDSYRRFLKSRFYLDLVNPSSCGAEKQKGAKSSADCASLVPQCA
RGS4 block valid – enhanced carbachol calcium response, M3R/RGS4 cells, RGS4 inhibitor project, cell-based, validation screen, HEK293 M3R/RGS4, calcium flux; shares compounds with RGS4 inh; carbachol calcium Fluo-4 fluorescence; carbachol added at its EC20; 0 = buffer wells, 100 = carbachol control; calcium response, % at 10 µM; 1,700 tested, 65% active; AID 492999, 2010;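 active = duplicate-averaged calcium response above the buffer-only control mean plus 5 SD of those controls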;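 also: integrated fluorescence ratio F max minus min over baseline F0; higher response in RGS4-induced cells means RGS4 inhibition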
RGS4 uninduced – carbachol calcium response in non-induced M3R cells, confirmation, counter-screen for RGS4 inhibitor project, cell-based, HEK293 M3R | activity (percent), % at 10 µM | 1,900 tested, 20% active | carbachol calcium Fluo-4; submaximal (EC20) carbachol stimulus; buffer wells 0%, carbachol control wells 100% | AID 493000, 2010 | shares compounds with RGS4 inh; call rule not given here;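 also: RGS4 induction absent so cells express M3R without RGS4; higher means more calcium signal and flags a non-specific hit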
M3R basal Ca ctr – signal in non-induced cells without carbachol, RGS4 inhibitor counter-screen | AID 493001 | HEK293 M3R/RGS4 non-induced, Fluo-4 calcium, no carbachol; normalised: buffer wells 0%, carbachol wells 100% | shares compounds with RGS4 inh | 1,900 tested, 22% active | calcium response (agonist-mode artifact), % at 10 µM;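 active = duplicate-averaged calcium rise in uninduced cells above buffer wells' mean plus 5 SD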
* = called active by the depositor; i = inactive; . = no result shown. This is a sample that favours compounds with a hit; in the whole collection about 3.5% have one here.

SMILES	RGS4 pot	MrgX1 ag	MrgX1 antag	MrgX1 PAM	RGS4 inh	RGS4 block valid	RGS4 uninduced	M3R basal Ca ctr
O=C(CSc1nnc(-c2ccc(S(=O)(=O)N3CCCC3)cc2)o1)NCc1ccco1	i	i	i	i	i	.	.	.
CCOc1ccccc1/C=C(\C#N)C(=O)Nc1cccc(C(=O)O)c1	i	i	i	i	5*	14%*	i	i
N#Cc1c(N)nc(SCc2ccccn2)c(C#N)c1-c1cccs1	i	i	i	i	4.7*	9.0%*	42%*	i
O=c1c(Cl)c(Cl)cnn1Cc1nnc(-c2ccccc2Br)o1	i	.	.	.	72*	142%*	42%*	i
COC(=O)C1=C(C)N(C2CCCCC2)C(=O)/C1=C\c1cccs1	i	i	i	i	5.7*	10%*	i	i
CCc1nn(CC(=O)Nc2ccc(Br)c(C)c2)c(=N)s1	i	i	i	i	i	.	.	.
O=C(NCc1cccnc1)/C(=C/c1ccco1)NC(=O)c1ccccc1	i	i	i	i	i	.	.	.
COc1ccc(C(O)(C2CCCCC2)C(CN2CCOCC2)c2ccccc2)cc1 (stereo unspecified)	i	i	i	i	i	.	.	.
CC(C)(C)c1ccc(-c2nc(NCc3cccnc3)c3ccccc3n2)cc1	i	i	i	i	8.6*	18%*	i	i
COc1cccc(NC(=O)c2nc(SC)ncc2Cl)c1	i	i	i	i	i	.	.	.
O=C(NNC(=S)NC(=O)c1ccc(Br)cc1)c1cccc([N+](=O)[O-])c1	i	i	i	i	i	.	.	.
COC(=O)c1ccc(N2NC(=O)/C(=C/c3cc(OC)c(O)c(OC)c3)C2=O)cc1	i	i	i	i	i	i	i	30%*
Cc1nn(C)c(C(=O)NNC(=S)NC2CCCCC2)c1Br	i	i	i	i	8.5*	23%*	32%*	i
O=C(NCCCO)c1ccc2[nH]c3c(c2c1)CCCC3	i	i	i	i	i	.	.	.
CC(=O)c1cccc(NC(=O)Cn2nc(-c3ccc(Cl)cc3)ccc2=O)c1	i	i	i	i	i	.	.	.
COc1ccc(C(=O)Nc2nnc(-c3ccccc3)o2)cc1OC	i	i	i	i	i	.	.	.
CC(C)c1ccc(NS(=O)(=O)c2ccc(N3C(=O)CCC3=O)cc2)cc1	i	i	i	i	i	.	.	.
Cc1ccc2[nH]c(=O)c(C(c3nnnn3C(C)(C)C)N(Cc3ccco3)CC3CCCO3)cc2c1 (stereo unspecified)	i	i	i	i	i	i	i	i
CN(C)c1ccc(CNC2CC(C)(C)NC(C)(C)C2)cc1	i	i	i	i	i	.	.	.
CCN(CC)S(=O)(=O)c1cccc(C(=O)OCC(=O)NC(C)c2ccccc2)c1 (stereo unspecified)	i	i	i	i	i	.	.	.
CC(=O)N(C1CC(C)C(C#N)(C#N)C1(C#N)C#N)N(C)C (stereo unspecified)	i	i	i	i	28*	62%*	i	9.0%*
CCn1c(N)c(C(=O)Nc2ccccc2C(=O)OC)sc1=S	i	i	i	i	i	.	.	.
COc1ccc(Nc2cc(C)nc(N)n2)cc1	i	i	i	i	i	.	.	.
CC(C)CC(COCc1ccc(F)cc1)N1CCN(C(=O)c2cccc(C(F)(F)F)c2)CCC1=O (stereo unspecified)	i	i	i	i	i	.	.	.
CC(=O)Nc1ccc2c(c1)ncn2-c1ccc(C)cc1	i	i	i	i	i	.	.	.
SMILES	RGS4 pot	MrgX1 ag	MrgX1 antag	MrgX1 PAM	RGS4 inh	RGS4 block valid	RGS4 uninduced	M3R basal Ca ctr
O=C(Nc1ccc(Br)cc1)c1cccc(S(=O)(=O)Nc2cnc3ccccc3c2)c1	i	i	i	i	5.9*	16%*	i	i
CC(C)Cn1c(N)c(C(=O)COC(=O)c2cc(C(F)(F)F)nc3ccccc23)c(=O)n(C)c1=O	.	i	i	i	.	.	.	.
Cc1cccc(N2C(=O)N3[C@@H]4c5ccccc5OC[C@@H]4[C@@H](c4ccccc4)[C@]3(C)C2=O)c1	i	i	i	i	i	i	i	i
CCOC(=O)[C@@H]1[C@H]2COc3ccccc3[C@@H]2N2C(=O)N(c3cccc(F)c3)C(=O)[C@]12C	i	i	i	i	i	i	i	i
Nc1c(S(=O)(=O)c2cccs2)c2nc3ccccc3nc2n1Cc1ccc2c(c1)OCO2	i	i	i	i	6.9*	9.5%*	i	i
CCCc1[nH]nc2c1C(c1cn[nH]c1-c1ccc(F)cc1)C(C#N)=C(N)O2 (stereo unspecified)	i	i	i	i	16*	38%*	44%*	15%*
Cc1cccc(C2c3[nH]c4ccccc4c3CCN2C(=O)Cc2nc(-c3ccccc3)n[nH]2)n1 (stereo unspecified)	i	i	i	i	5.7*	10%*	i	i
Cc1ccc([N+](=O)[O-])cc1N(CC(=O)Nc1ccc(S(=O)(=O)Nc2cccc(C(F)(F)F)c2)cc1)S(C)(=O)=O	i	i	i	i	7.2*	22%*	i	i
CCOCCCNC(=O)N[C@H](C(=O)OC)C(C)CC (stereo partly specified)	i	i	i	i	i	.	.	.
Cc1ccccc1NC(=O)CN1C(=O)CSc2ccc(S(=O)(=O)N3CCCCC3)cc21	i	i	i	i	i	.	.	.
CN(C)C(=O)c1nc2ccc(Cl)cn2c1CN1CCCC(OCc2ccccc2)C1 (stereo unspecified)	i	i	i	i	i	.	.	.
COc1ccc(CN(C(=O)c2cc3ccccc3oc2=O)C2CCS(=O)(=O)C2)cc1 (stereo unspecified)	i	i	i	i	i	.	.	.
CC(=O)Nc1cccc(C(=O)/C=C/c2ccc(C)cc2)c1	i	i	i	i	i	i	i	i

High-throughput results: PubChem BioAssay, Johns Hopkins Ion Channel Center
